Sampled rows, rich in hits. Any-hit rate of the full collection: about 4.5%.
TAAR1 agonist: agonists of human TAAR1. CHO RD-HGA16 TAAR1, Fluo-8 calcium fluorescence; vehicle wells 0%, saturating PEA agonist 100%. activation, % at 3 µM. 0.99% of 360,000 active. AID 624467;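 active = activation above the mean activation of all test compounds in the run plus 3 SD, cut at about 38% in these data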
Target sequence (Q96RJ0 whole entry, looked up): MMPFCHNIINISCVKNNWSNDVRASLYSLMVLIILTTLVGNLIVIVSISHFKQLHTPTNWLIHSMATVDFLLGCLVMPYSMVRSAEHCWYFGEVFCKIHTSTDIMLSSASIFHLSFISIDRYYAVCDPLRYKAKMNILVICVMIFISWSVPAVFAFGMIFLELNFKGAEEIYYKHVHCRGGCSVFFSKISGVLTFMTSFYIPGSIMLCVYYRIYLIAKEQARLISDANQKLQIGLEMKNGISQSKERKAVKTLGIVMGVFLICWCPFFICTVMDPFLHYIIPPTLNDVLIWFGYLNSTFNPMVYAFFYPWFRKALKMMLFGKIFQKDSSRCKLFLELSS
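System: CHO-derived RD-HGA16 cells with stable Gα16 and human TAAR1 / Times: 17-24 h plating, Fluo-8 75 min 37 °C, 30 min RT / Technique: calcium-sensitive Fluo-8 signal, excitation 470-495, emission 515-575 nm / Measure: % activation relative to PEA EC100 response / Benchmarks: DMSO and PEA EC100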
OX1R antag-1: blocks the human orexin 1 receptor. AID 434989. 0.43% of 330,000 active. CHO/OX1R cells, Fluo-8 calcium fluorescence, orexin A. O43613. inhibition, % at 5 µM;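 active = inhibition above its plate's threshold, mean inhibition of all tested compounds on the plate plus 3 SD, cut at about 37% in these data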
CHO parental Ca: signal in parental CHO cells, OX1R antagonist counter-screen | parental CHO-K1, ATP-induced calcium, Fluo-8 fluorescence | inhibition, % at 5.6 µM | 0.63% of 330,000 active | AID 463079;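 active = inhibition above that plate's mean sample inhibition plus 3 SD, cut at about 26% in these data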
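Material – parental CHO cells · Reagent – ATP stimulus · Compound – single nominal dose of 5.6 µM per compound · Detection – Fluo-8 fluorescence · Read-out basis – percent inhibition of calcium signal · Controls – ATP-challenged DMSO wells low, unchallenged DMSO wells high · Repeats – no replicates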
OX1R antag-2: antagonists of human orexin 1 receptor (OX1R) | inhibition, % at 6.6 µM | 1.8% of 330,000 active | OX1R-expressing cells, FRET antagonist read-out | AID 485270 | O43613; in the data active = inhibition mostly above about 38%, no sharp cut-off; inactive = mostly below about 40%
GPR7 antag: human neuropeptides B/W receptor 1 antagonism; 1.1% of 290,000 active; GPR7-expressing cells, fluorescence antagonist assay; inhibition, % at 4.4 µM; in the data active = inhibition above about 16%, passing the limit was not always enough;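 also: cells stimulated with the agonist NPW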
Target sequence (P48145 whole entry, looked up): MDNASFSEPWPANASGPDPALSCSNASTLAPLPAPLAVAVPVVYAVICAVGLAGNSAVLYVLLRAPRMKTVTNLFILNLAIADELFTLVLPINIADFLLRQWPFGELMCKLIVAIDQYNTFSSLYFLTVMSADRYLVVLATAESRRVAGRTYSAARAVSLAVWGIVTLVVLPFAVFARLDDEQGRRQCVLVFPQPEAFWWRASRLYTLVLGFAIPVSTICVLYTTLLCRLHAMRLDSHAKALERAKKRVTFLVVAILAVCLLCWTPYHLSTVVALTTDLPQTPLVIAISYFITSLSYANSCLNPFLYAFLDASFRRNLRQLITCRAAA
TAAR1 antagonist: human TAAR1 antagonism | Q96RJ0 | CHO RD-HGA16 TAAR1, Fluo-8 calcium fluorescence, antagonist | inhibition, % at 3 µM | 1.5% of 360,000 active;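 active = inhibition above a per-plate cutoff, the mean inhibition of test compounds on that plate plus 3 SD, cut at about 49% in these data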
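Material: CHO RD-HGA16 cells bearing hTAAR1; compound dosing: one-point dosing, 3 µM nominal final; schedule: dye loading 75 min at 37 °C, then 30 min room temperature; measured by: calcium fluorescence with Fluo-8; control set: vehicle and agonist controls; replication: n of 1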
Large screens that a line does not name were inactive.

COc1ccc(-c2cnc3c(c2)C(=O)N([C@H](C)CO)C[C@@H](C)[C@@H](CN(C)C(=O)NC2CCCC2)O3)cc1	none (no result: OX1R antag-1, CHO parental Ca, OX1R antag-2, GPR7 antag)
CN(CC(=O)Nc1cccc(S(=O)(=O)N2CCOCC2)c1)CC(=O)Nc1ccc(Cl)c(C(F)(F)F)c1	CHO parental Ca 49 (no result: GPR7 antag)
CN=C1C([N+](=O)[O-])=CC=C2C1=NC1(CCCCC1)N2O	OX1R antag-2 50
Cc1ccc(NC(=O)c2nc(C)n(-c3ccc([N+](=O)[O-])cc3)n2)cc1	none (no result: TAAR1 agonist, TAAR1 antagonist)
CC(NC(=O)C=Cc1ccco1)C(=O)NC(Cc1ccccc1)C(N)=O (stereo not drawn)	none (no result: OX1R antag-1, CHO parental Ca, OX1R antag-2, GPR7 antag)
CN(C(=O)c1cc(-c2cccs2)nn1-c1ccccc1)C1CCS(=O)(=O)C1 (stereo not drawn)	none (no result: OX1R antag-1, CHO parental Ca, OX1R antag-2, GPR7 antag)
COc1ccc(/C=N/NC(=O)c2cc3c(OC)ccc(OC)c3[nH]2)cc1O	OX1R antag-2 62
CCOc1cccc(C(=O)Nc2nc(-c3ccc(S(=O)(=O)N4CCOCC4)cc3)cs2)c1	TAAR1 antagonist 53
COc1ccccc1NC(=O)c1ccccc1NS(=O)(=O)c1cccs1	none
COc1ccccc1CNS(=O)(=O)c1cc(C)ccc1OC	none
O=S(=O)(NCC1CCCO1)c1ccc(-c2ccc(Cl)cc2)cc1 (stereo not drawn)	CHO parental Ca 36
COc1ccc(-c2cc(NC=O)c3ncc(-c4cccc(OC)c4)n3c2)cc1	TAAR1 antagonist 59 (no result: OX1R antag-1, CHO parental Ca, OX1R antag-2, GPR7 antag)
O=C(c1cccc(S(=O)(=O)N2CCCC2)c1)c1nnc(-c2ccncc2)o1	OX1R antag-2 43.0
O=C(Nc1ccc(Cl)cc1)C1C2CCC3C(CCC21)C3(Cl)Cl (stereo not drawn)	TAAR1 antagonist 56 (no result: OX1R antag-1, CHO parental Ca, OX1R antag-2)
O=C(/C=C/[C@H]1O[C@@H](n2ccc(=O)[nH]c2=O)[C@H](O)[C@@H]1O)NCc1cccnc1	none (no result: OX1R antag-1, CHO parental Ca, OX1R antag-2, GPR7 antag)
CN(C)CCCNc1cc(O)c2ncccc2c1	OX1R antag-2 45.0 (no result: GPR7 antag)
CCNC(=O)COC(=O)CNC(=O)c1cc(Cl)cc([N+](=O)[O-])c1	OX1R antag-2 41
CC(C)(C)c1ccc(OCCC(=O)OCC(=O)Nc2ccc(N3CCOCC3)cc2)cc1	none (no result: GPR7 antag)
COc1cc(/C=N/NC(=O)c2cc3ccccc3[nH]2)ccc1O	OX1R antag-2 46
COc1cc(/C=N/NC(=O)c2cccc(NC(=O)c3ccccc3C)c2)ccc1O	TAAR1 antagonist 61
CCc1cccc(CC)c1N1C(=O)C2=C(SCCCS2)C1=O	TAAR1 agonist 40.1 (no result: OX1R antag-1, CHO parental Ca, OX1R antag-2, GPR7 antag)
CC(C)CC(Nc1ncnc2scc(-c3ccccc3)c12)C(=O)O (stereo not drawn)	none
COC(=O)c1cc2c(c3c4ccccc4n(S(=O)(=O)c4ccccc4)c13)C(=O)N(Cc1ccco1)C2	none (no result: OX1R antag-1, CHO parental Ca, OX1R antag-2, GPR7 antag)
COCCN1Cc2cc(C(=O)OC)c3c(c2C1=O)c1cc(OC)ccc1n3S(C)(=O)=O	none (no result: OX1R antag-1, CHO parental Ca, OX1R antag-2, GPR7 antag)
NC(=O)CN1CCN(CCN2C(=O)c3cccc4cccc(c34)C2=O)CC1	OX1R antag-2 42
O=C(O)CN1C(=O)/C(=C\c2cc([N+](=O)[O-])ccc2OCc2ccccc2Cl)SC1=S	none
COc1ccc(C(C)NCCC(c2ccc(OC(C)C)cc2)c2ccccc2OC)cc1 (stereo not drawn)	TAAR1 agonist 44 (no result: OX1R antag-1, CHO parental Ca, OX1R antag-2)
COc1ccccc1N1CCN(CC(=O)Nc2nc(C)c(C(=O)N(C)C)s2)CC1	none
O=C(c1cccc([N+](=O)[O-])c1)c1ccc2c(c1)C(=O)NC2=O	OX1R antag-2 54
Nc1nn(-c2ccccc2)c(N)c1N=Nc1ccc2c(c1)OCO2	GPR7 antag 24
COc1ccccc1OCC(=O)Nc1ccc(CSc2ccccc2)cc1C	CHO parental Ca 30
CC(C)c1ccc(-n2cccc2/C=C2/C(=N)N3C=CSC3=NC2=O)cc1	none
CC(C)CCN1CCC[C@]2(N[C@H](c3ccc(C(F)(F)F)cc3)[C@@H]3C(=O)N(Cc4ccccc4)C(=O)[C@@H]32)C1=O	none (no result: OX1R antag-1, CHO parental Ca, OX1R antag-2, GPR7 antag)
O=C(Nc1cccc(-c2nc3ncccc3o2)c1)c1ccccc1	OX1R antag-2 56
Cc1c(CNCCCc2ccccc2)c(C(=O)O)c(C)n1Cc1ccccc1	none
O=C(Nc1ccc(S(=O)(=O)Nc2ccc(Cl)cc2)cc1)C1CCCO1 (stereo not drawn)	TAAR1 agonist 41
COc1ccc([C@@H]2CC=C(C(=O)O)[C@H](c3ccc(C)cc3)N2S(=O)(=O)c2ccccc2C)cc1	OX1R antag-2 50 (no result: GPR7 antag)
Oc1ccc(C23CCCC2C2(CCCC2)c2ccc(O)cc2O3)c(O)c1 (stereo not drawn)	TAAR1 agonist 71, OX1R antag-1 110, CHO parental Ca 75, TAAR1 antagonist 99 (no result: GPR7 antag)
Cc1cc2c(N=O)c(NO)ccc2[nH]1	OX1R antag-2 62 (no result: TAAR1 agonist, TAAR1 antagonist)
O=C(Nc1nccs1)c1cc(-c2ccccc2)nn1-c1ccccc1	none
CCCCN1C(=O)c2ccc(C(=O)Nc3cccc(C)c3C)cc2C1=O	none
CCCn1c(SCC(=O)NCc2ccc(OC)cc2)n[nH]c1=O	none
COC(=O)C1=C(O)/C(=C/c2cccc(OC)c2O)N=C1C	OX1R antag-2 63
O=C(Nc1ccccc1-c1nc2ccccc2[nH]1)c1ccc(N2C(=O)CCC2=O)cc1	TAAR1 antagonist 50
O=C(/C=C/c1cn(-c2ccccc2)nc1-c1ccc2c(c1)OCCO2)NCCO	none
Cc1ccc(O)c(-c2cc(-c3ccccc3[N+](=O)[O-])[nH]n2)c1	TAAR1 antagonist 56.9
CCOC(=O)/C(C#N)=C/Nc1ccccc1OC(F)(F)F	CHO parental Ca 45.5
O=C(NNC(=S)NC(=O)c1ccc(F)cc1)c1ccncc1	none (no result: GPR7 antag)
CCOC(=O)c1cc2c(=O)n3ccccc3nc2n(Cc2ccco2)c1=NC(=O)c1ccccc1OCC	OX1R antag-2 38
O=[N+]([O-])c1ccc(S(=O)(=O)N2CCN(c3ccc(N4CCOCC4)nn3)CC2)cc1	OX1R antag-2 46 (no result: GPR7 antag)
CCOC(=O)C1=C(COC(=O)/C=C/c2cccc(Cl)c2)NC(=O)NC1C (stereo not drawn)	none (no result: GPR7 antag)
CCCCC(=O)Nc1ccc2c3c(cccc13)C(=O)N2CC	OX1R antag-2 45
COc1ccc(C(=O)Oc2ccc3ccc(=O)oc3c2)cc1	none
O=C(c1ccc(C(F)(F)F)cc1)N1CCC(=O)N(C(COCc2ccc(Cl)cc2)Cc2ccccc2)CC1 (stereo not drawn)	none
Cc1cccc(NC(=O)c2cc3ccccc3o2)c1	GPR7 antag 18
O=C(N/N=C/c1ccc(Cl)c([N+](=O)[O-])c1)C1CC1	OX1R antag-2 59
COc1ccc(C2c3sc(=O)[nH]c3SC3C4CCC(C4)C23)cc1 (stereo not drawn)	none
